Test results reported in ChEMBL document CHEMBL2062446, “Design of a Potent CB1 Receptor Antagonist Series: Potential Scaffold for Peripherally-Targeted Agents” (ACS Med Chem Lett, 2012).

Assays:
MDR1 = assay: Apparent permeability from apical to basal side of MDCK cells expressing MDR1; assay type: ADME, cell-based, Canis lupus familiaris; details: dog
Method in brief: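 MDCK cells transfected with the MDR1 gene were used to assess whether compounds are MDR1 transporter substrates.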

[1] = 1-Octanol-sodium phosphate buffer partition coefficient, log D of the compound at pH 7.4 after 24 hrs by shake flask method; assay type: physicochemical

Row | Structure (SMILES) | Papp A→B (MDR1) [nm/s] | logD at 24 h [1]
1 | CC(C)C(=O)N[C@@H]1CCCOc2c1nn(-c1ccccc1Cl)c2-c1ccc(Cl)cc1 | 84 | –
2 | CCOCC(=O)NC1CCCOc2c1nn(-c1ccccc1Cl)c2-c1ccc(Cl)cc1 (configuration not stated) | 65 | –
3 | N#CC1(C(=O)NC2CCCOc3c2nn(-c2ccccc2Cl)c3-c2ccc(Cl)cc2)CC1 (configuration not stated) | 10 | –
4 | CC(F)(F)CN1CCOc2c(nn(-c3ccccc3Cl)c2-c2ccc(Cl)cc2)C1=O | 71 | 4.1
5 | CC(=O)NC1CCCOc2c1nn(-c1ccccc1Cl)c2-c1ccc(Cl)cc1 (racemic) | 141 | –
6 | CCC(=O)NC1CCCOc2c1nn(-c1ccccc1Cl)c2-c1ccc(Cl)cc1 (racemic) | 121 | –
7 | CC(C)C(=O)NC1CCCOc2c1nn(-c1ccccc1Cl)c2-c1ccc(Cl)cc1 (racemic) | 69 | –
8 | O=C(NC1CCCOc2c1nn(-c1ccccc1Cl)c2-c1ccc(Cl)cc1)C1CCOCC1 (racemic) | 68 | –
9 | COCC(=O)NC1CCCOc2c1nn(-c1ccccc1Cl)c2-c1ccc(Cl)cc1 (racemic) | 91 | –
10 | COC(=O)NC1CCCOc2c1nn(-c1ccccc1Cl)c2-c1ccc(Cl)cc1 (racemic) | 91 | –
11 | CCNC(=O)NC1CCCOc2c1nn(-c1ccccc1Cl)c2-c1ccc(Cl)cc1 (racemic) | 63 | –
12 | O=C(NC1CCCOc2c1nn(-c1ccccc1Cl)c2-c1ccc(Cl)cc1)c1ccon1 (racemic) | 66 | –
13 | O=C(NC1CCCOc2c1nn(-c1ccccc1Cl)c2-c1ccc(Cl)cc1)c1ccno1 (racemic) | 32 | –
14 | O=C(NC1CCCOc2c1nn(-c1ccccc1Cl)c2-c1ccc(Cl)cc1)c1cnon1 (racemic) | 30 | –
15 | CS(=O)(=O)CC(=O)NC1CCCOc2c1nn(-c1ccccc1Cl)c2-c1ccc(Cl)cc1 (racemic) | 27 | –
16 | O=C1CCCN1C1CCCOc2c1nn(-c1ccccc1Cl)c2-c1ccc(Cl)cc1 (racemic) | 112 | –
